Data taken from ChEMBL document CHEMBL1135937, “Further studies on conformationally constrained tricyclic tropane analogues and their uptake inhibition at monoamine transporter sites: synthesis of (Z)-9-(substituted arylmethylene)-7-azatricyclo[4.3.1.0(3,7)]decanes as a novel class of serotonin transporter inhibitors” (J Med Chem, 2002).

What was measured:
[1] = target: Norepinephrine transporter (Rattus norvegicus, UniProt Q9WTR4); assay: Ability to inhibit high affinity reuptake of [3H]-NE (Norepinephrine transporter) into nerve ending synaptosomes prepared from brain regions; type: subcellular
Norepinephrine transporter, sequence (Q9WTR4 whole entry): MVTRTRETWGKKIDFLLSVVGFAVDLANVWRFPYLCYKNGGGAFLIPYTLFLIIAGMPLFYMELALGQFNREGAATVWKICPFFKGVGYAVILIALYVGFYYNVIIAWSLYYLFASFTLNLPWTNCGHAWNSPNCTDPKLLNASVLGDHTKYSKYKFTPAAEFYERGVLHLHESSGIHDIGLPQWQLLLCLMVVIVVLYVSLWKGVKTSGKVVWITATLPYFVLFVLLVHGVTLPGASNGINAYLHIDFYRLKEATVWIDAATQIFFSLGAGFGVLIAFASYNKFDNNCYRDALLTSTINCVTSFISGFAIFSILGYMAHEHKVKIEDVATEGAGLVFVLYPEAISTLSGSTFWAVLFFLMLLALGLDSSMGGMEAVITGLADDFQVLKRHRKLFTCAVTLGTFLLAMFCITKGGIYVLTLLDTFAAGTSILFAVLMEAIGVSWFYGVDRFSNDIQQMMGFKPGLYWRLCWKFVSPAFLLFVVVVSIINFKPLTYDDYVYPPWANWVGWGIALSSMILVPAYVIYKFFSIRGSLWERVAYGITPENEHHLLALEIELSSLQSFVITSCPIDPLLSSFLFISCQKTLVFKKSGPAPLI

[2] = target: Sodium-dependent serotonin transporter (Rattus norvegicus, UniProt P31652); assay: Inhibition of high affinity re-uptake of [3H]5-HT (serotonin) into nerve ending synaptosomes; type: subcellular, Brain
Sodium-dependent serotonin transporter, sequence (P31652 whole entry): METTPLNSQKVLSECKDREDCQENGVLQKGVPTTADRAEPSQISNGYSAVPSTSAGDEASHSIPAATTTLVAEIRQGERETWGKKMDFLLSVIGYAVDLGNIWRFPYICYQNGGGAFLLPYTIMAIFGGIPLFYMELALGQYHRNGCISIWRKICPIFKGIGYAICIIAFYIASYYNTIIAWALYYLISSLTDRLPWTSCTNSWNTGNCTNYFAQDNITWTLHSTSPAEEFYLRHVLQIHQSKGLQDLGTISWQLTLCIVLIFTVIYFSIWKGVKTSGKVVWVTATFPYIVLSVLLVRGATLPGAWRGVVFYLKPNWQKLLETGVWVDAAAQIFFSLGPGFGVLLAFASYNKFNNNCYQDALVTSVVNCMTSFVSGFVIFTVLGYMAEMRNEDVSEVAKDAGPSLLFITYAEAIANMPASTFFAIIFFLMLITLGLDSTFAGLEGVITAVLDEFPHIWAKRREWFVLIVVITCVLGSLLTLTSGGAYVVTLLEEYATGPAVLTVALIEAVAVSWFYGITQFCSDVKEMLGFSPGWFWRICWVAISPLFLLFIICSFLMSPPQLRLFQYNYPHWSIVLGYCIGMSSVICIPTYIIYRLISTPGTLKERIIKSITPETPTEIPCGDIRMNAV
Outline: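 Synaptosomes (P2) from rat midbrain in modified KRH buffer (pH 7.4, with nialamide), preincubated with drug for 30 min at 4 °C, then 15 min at 37 °C. [3H]5-HT (~5 nM final) uptake ran for 5 min, then filtration and scintillation counting. IC50 from six concentrations in triplicate; Ki by Cheng–Prusoff, 2–4 experiments.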

[3] = Uptake ratio Ki of dopamine relative to serotonin (5-HT) at monoamine transporter
[4] = Uptake ratio Ki of norepinephrine relative to serotonin (5-HT) at monoamine transporter
[5] = target: Sodium-dependent dopamine transporter (Rattus norvegicus, UniProt P23977); assay: Ability to inhibit high affinity reuptake of [3H]DA from dopamine transporter into nerve endings synaptosomes; type: subcellular, Brain
Sodium-dependent dopamine transporter, sequence (P23977 whole entry): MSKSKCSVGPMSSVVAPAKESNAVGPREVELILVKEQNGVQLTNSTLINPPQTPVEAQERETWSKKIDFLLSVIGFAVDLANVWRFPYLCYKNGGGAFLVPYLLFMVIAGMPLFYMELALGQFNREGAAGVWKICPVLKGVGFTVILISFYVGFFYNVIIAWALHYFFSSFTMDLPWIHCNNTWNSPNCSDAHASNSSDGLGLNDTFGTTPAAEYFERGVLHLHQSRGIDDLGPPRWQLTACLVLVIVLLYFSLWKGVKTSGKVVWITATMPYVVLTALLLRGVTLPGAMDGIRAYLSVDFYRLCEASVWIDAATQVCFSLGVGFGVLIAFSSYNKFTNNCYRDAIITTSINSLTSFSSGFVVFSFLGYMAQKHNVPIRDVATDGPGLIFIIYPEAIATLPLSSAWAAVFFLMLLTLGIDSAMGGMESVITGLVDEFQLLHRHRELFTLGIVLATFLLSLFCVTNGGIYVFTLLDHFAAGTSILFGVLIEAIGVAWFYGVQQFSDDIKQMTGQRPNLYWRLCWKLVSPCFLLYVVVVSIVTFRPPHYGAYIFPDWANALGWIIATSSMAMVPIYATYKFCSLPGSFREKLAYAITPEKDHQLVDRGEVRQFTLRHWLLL
Outline: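 Rat striatal P2 synaptosomes in modified KRH buffer (pH 7.4, with nialamide), preincubated with drug for 30 min at 4 °C, then 15 min at 37 °C. Uptake of [3H]DA (~5 nM final) ran for 5 min and was stopped by cold Na-free buffer and filtration. IC50 from six concentrations in triplicate; Ki by Cheng–Prusoff, 2–4 experiments.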

[6] = Uptake ratio Ki of norepinephrine relative to dopamine at monoamine transporter

SMILES | Ki [1] [nM] | Ki [2] [nM] | Ratio [3] | Ratio [4] | Ki [5] [nM] | Ratio [6]
CC(=O)OCC1C2CC3CCC1N3C/C2=C\c1cccc(Cl)c1 (stereo not drawn) | 1180 | 92.9 | 64.4 | 12.7 | 5980 | 0.2
CC(=O)OCC1C2CC3CCC1N3C/C2=C\c1ccc(Cl)c(Cl)c1 (stereo not drawn) | 638 | 1.6 | 1170 | 399 | 1870 | 0.34
COC(=O)C1C2CC3CCC1N3C/C2=C\c1ccc(C(F)(F)F)cc1 (stereo not drawn) | 1830 | 12.6 | – | 145 | – | –
O=C(OCC1C2CC3CCC1N3C/C2=C\c1ccc(Br)c(Cl)c1)c1ccccc1 (stereo not drawn) | 3840 | 3.2 | > 3120 | 1200 | > 10000 | < 0.38
COC(=O)C1C2CC3CCC1N3C/C2=C\c1cccc2ccccc12 (stereo not drawn) | 5370 | 121 | 80.3 | 44 | 9720 | 0.55
COC(=O)C1C2CC3CCC1N3C/C2=C\c1ccc(C)c(C)c1 (stereo not drawn) | 659 | 10.1 | – | 65 | – | –
COC(=O)C1C2CC3CCC1N3C/C2=C\c1ccc(OC)cc1 (stereo not drawn) | 187 | 56 | 55.9 | 3.3 | 3130 | 0.06
O=C(OCC1C2CC3CCC1N3C/C2=C\c1ccc(Cl)c(Cl)c1)c1ccccc1 (stereo not drawn) | 3070 | 3.1 | 4550 | 990 | 14100 | 0.22
COC(=O)C1C2CC3CCC1N3C/C2=C\c1ccccc1 (stereo not drawn) | 53 | 1140 | 0.42 | 0.05 | 481 | 0.11
O=C(OCC1C2CC3CCC1N3C/C2=C\c1ccc(I)c(Cl)c1)c1ccccc1 (stereo not drawn) | > 10000 | – | > 6e+06 | > 6e+06 | > 10000 | –
COC(=O)C1C2CC3CCC1N3C/C2=C\c1cccc(Cl)c1 (stereo not drawn) | 231 | 53.6 | 145 | 4.3 | 7780 | 0.03
O=C(OCC1C2CC3CCC1N3C/C2=C\c1ccc(Cl)c(Cl)c1)c1ccc(I)cc1 (stereo not drawn) | 8590 | 48.7 | 363 | 176 | 17700 | 0.48
COC(=O)C1C2CC3CCC1N3C/C2=C\c1ccc(Cl)cc1 (stereo not drawn) | 208 | 34.3 | 24.8 | 6 | 853 | 0.24
CON(C)C(=O)C1C2CC3CCC1N3C/C2=C\c1ccc(Cl)c(Cl)c1 (stereo not drawn) | 396 | 30.7 | 281 | 12.9 | 8620 | 0.05
COC(=O)C1C2CC3CCC1N3C/C2=C\c1cc(Cl)cc(Cl)c1 (stereo not drawn) | 4100 | 437 | 12.8 | 9.4 | 5600 | 0.73
O=C(OCC1C2CC3CCC1N3C/C2=C\c1cccc(Cl)c1)c1ccccc1 (stereo not drawn) | 6580 | 11 | 367 | 598 | 4040 | 1.63
COC(=O)C1C2CC3CCC1N3C/C2=C\c1ccc(F)cc1 (stereo not drawn) | 584 | 335 | 19.7 | 1.7 | 6620 | 0.09
COC(=O)C1C2CC3CCC1N3C/C2=C\c1ccc(C)cc1 (stereo not drawn) | 146 | 15 | 43.3 | 9.7 | 649 | 0.22
COC(=O)C1C2CC3CCC1N3C/C2=C\c1ccc(I)c(Cl)c1 (stereo not drawn) | 272 | 1.8 | 1740 | 151 | 3140 | 0.09
COC(=O)C1C2CC3CCC1N3C/C2=C\c1ccc2ccccc2c1 (stereo not drawn) | 157 | 21 | 35 | 7.5 | 735 | 0.21
COC(=O)C1C2CC3CCC1N3C/C2=C\c1ccc(Br)c(Cl)c1 (stereo not drawn) | 459 | 2.3 | 2360 | 200 | 5420 | 0.08
COC(=O)C1C2CC3CCC1N3C/C2=C\c1ccc(Cl)c(Cl)c1 (stereo not drawn) | 1000 | 20 | 96 | 50 | 1920 | 0.52
COC(=O)C1C2CC3CCC1N3C/C2=C\c1ccc2ccc3cccc4ccc1c2c34 (stereo not drawn) | – | 860 | 11.5 | – | 9920 | –

SMILES | Ki [1] [nM] | Ki [2] [nM] | Ratio [3] | Ratio [4] | Ki [5] [nM] | Ratio [6]
COC(=O)C1C2CC3CCC1N3C/C2=C\c1ccc(Br)cc1 (stereo not drawn) | 178 | 11 | 45 | 16 | 495 | 0.36
CC(=O)OCC1C2CC3CCC1N3C/C2=C\c1ccc2ccccc2c1 (stereo not drawn) | 672 | 4.4 | 148 | 153 | 652 | 1.03
COC(=O)C1C2CC3CCC1N3C/C2=C\c1cccc(Cl)c1Cl (stereo not drawn) | 1210 | 354 | 2.4 | 3.4 | 850 | 1.42
Clc1ccc(/C=C2\CN3C4CCC3C(/C=C\c3ccccc3)C2C4)cc1Cl (stereo not drawn) | 2790 | 245 | 8.6 | 11.4 | 2110 | 1.32
CCC(=O)C1C2CC3CCC1N3C/C2=C\c1ccc(Cl)c(Cl)c1 (stereo not drawn) | 651 | 2.2 | 3110 | 296 | 6840 | 0.1
COC(=O)C1C2CC3CCC1N3C/C2=C\c1ccc(I)cc1Cl (stereo not drawn) | 508 | 74 | 89.7 | 6.9 | 6640 | 0.08
Clc1ccc(/C=C2\CN3C4CCC3C(COc3ccc(I)cc3)C2C4)cc1Cl (stereo not drawn) | 2510 | 1170 | 11.7 | 2.1 | 13700 | 0.18
O=C(OCC1C2CC3CCC1N3C/C2=C\c1ccc2ccccc2c1)c1ccccc1 (stereo not drawn) | 3220 | 0.1 | 55300 | 32200 | 5530 | 0.58
CNC(=O)C1C2CC3CCC1N3C/C2=C\c1ccc(Cl)c(Cl)c1 (stereo not drawn) | 417 | 29.8 | 127 | 14 | 3780 | 0.11
O=C(OCC1C2CC3CCC1N3C/C2=C\c1ccc(Cl)c(Cl)c1)c1ccc2ccccc2c1 (stereo not drawn) | 5950 | 9.3 | > 1070 | 640 | > 10000 | < 0.6
O=C(CCCCCCCCCC(=O)OCC1C2CC3CCC1N3C/C2=C\c1ccc(Cl)c(Cl)c1)OCC1C2CC3CCC1N3C/C2=C\c1ccc(Cl)c(Cl)c1 (stereo not drawn) | > 10000 | 8.5 | > 1170 | > 1170 | > 10000 | –
CN(C)C(=O)C1C2CC3CCC1N3C/C2=C\c1ccc(Cl)c(Cl)c1 (stereo not drawn) | 2020 | 28.9 | 231 | 69.9 | 6680 | 0.3
COC(=O)C1C2CC3CCC1N3C/C2=C\c1ccc(F)c(F)c1 (stereo not drawn) | 394 | 101 | 73.7 | 3.9 | 7440 | 0.05
O=C(OCC1C2CC3CCC1N3C/C2=C\c1ccc(I)cc1)c1ccccc1 (stereo not drawn) | 8190 | – | > 100000 | 81900 | > 10000 | < 0.82
Cc1ccc(/C=C2\CN3C4CCC3C(COC(=O)c3ccccc3)C2C4)cc1Cl (stereo not drawn) | > 10000 | 2 | > 20000 | > 20000 | > 10000 | –
O=C(OCC1C2CC3CCC1N3C/C2=C\c1ccc(Br)cc1)c1ccccc1 (stereo not drawn) | 4470 | 3.95 | 835 | 1130 | 3300 | 1.35
COC(=O)C1C2CC3CCC1N3C/C2=C\c1ccc(C(C)C)cc1 (stereo not drawn) | 1110 | 10.2 | – | 109 | – | –
O=C(Oc1ccccc1)C1C2CC3CCC1N3C/C2=C\c1ccc(Cl)c(Cl)c1 (stereo not drawn) | 2410 | 48.3 | 91.9 | 49.9 | 4440 | 0.54
COC(=O)C1C2CC3CCC1N3C/C2=C\c1cc2ccccc2c2ccccc12 (stereo not drawn) | 13000 | 233 | 7 | 56 | 1640 | 7.93
COC(=O)C1C2CC3CCC1N3C/C2=C\c1ccc(C)c(Cl)c1 (stereo not drawn) | 198 | 6.4 | > 1560 | 31 | > 10000 | < 0.02
CC(C)OC(=O)C1C2CC3CCC1N3C/C2=C\c1ccc(Cl)c(Cl)c1 (stereo not drawn) | 325 | 85.7 | 15 | 3.8 | 1290 | 0.25
COC(=O)C1C2CC3CCC1N3C/C2=C\c1ccc(/C=C2\CN3C4CCC3C(C(=O)OC)C2C4)cc1 (stereo not drawn) | 33400 | 993 | 39.2 | 34 | 38900 | 0.86
